Reference: ChEMBL document CHEMBL1147762, “A new chemical tool for exploring the physiological function of the PDE2 isozyme” (Bioorg Med Chem Lett, 2006)

What was measured:
[1] = target: 5-hydroxytryptamine receptor 7 (Homo sapiens) (UniProt P34969); experiment: Percentage binding to serotonin 5HT7 at 10 uM
[2] = target: Voltage-dependent L-type calcium channel subunit alpha-1D (Homo sapiens) (UniProt Q01668); experiment: Percentage binding to dihydropyridine sensitive Ca2+ channel D at 10 uM
How it was run: (§1)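 Single-concentration screen within a panel of 54 receptors and ion channels, measuring binding or interaction at each target.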

[3] = target: Beta-2 adrenergic receptor (Homo sapiens) (UniProt P07550); experiment: Percentage binding to adrenergic beta-2 receptor at 10 uM
[4] = Half life in rat liver microsome; type: ADME; conditions: liver microsomes
[5] = target: Adenosine receptor A2a (Homo sapiens) (UniProt P29274); experiment: Percentage binding to adenosine A2a receptor at 10 uM
[6] = target: Mitogen-activated protein kinase 14 (Homo sapiens) (UniProt Q16539); experiment: Inhibition of SAPK2a at 10 uM
Phosphodiesterase 1 = Phosphodiesterase 1 (Homo sapiens, UniProt P54750+Q01064+Q14123); experiment: Inhibitory activity against PDE1 by scintillation proximity assay; type: protein assay
How it was run: (§2)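 Phosphodiesterase inhibition run as a scintillation proximity assay, with enzyme at a concentration in the linear range. Final substrate was 1 µM, below one-third of the enzyme K_M, so that IC50 approximates Ki. Values are means of n experiments with standard deviation.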

[7] = target: cAMP-dependent protein kinase (PKA) (Homo sapiens) (UniProt P22694+P17612+P22612); experiment: Inhibition of PKA at 10 uM; type: protein assay
[8] = target: Serotonin 3 (5-HT3) receptor (Homo sapiens) (UniProt P46098+A5X5Y0+O95264+Q70Z44+Q8WXA8); experiment: Percentage binding to serotonin 5HT3 at 10 uM; type: protein-complex assay
[9] = target: Mitogen-activated protein kinase 1 (Homo sapiens) (UniProt P28482); experiment: Inhibition of MAPK2 at 10 uM
[10] = target: MAP kinase-activated protein kinase 5 (Homo sapiens) (UniProt Q8IW41); experiment: Inhibition of PRAK at 10 uM
[11] = target: Casein kinase II (Homo sapiens) (UniProt P67870+P68400+P19784); experiment: Inhibition of CK2 at 10 uM; type: protein-complex assay
[12] = target: Glutamate receptor ionotropic kainate (Homo sapiens) (UniProt P39086+Q16478+Q16099+Q13002+Q13003); experiment: Percentage binding to kainate receptor at 10 uM; type: protein-complex assay
[13] = target: Voltage-dependent L-type calcium channel subunit alpha-1D (Homo sapiens) (UniProt Q01668); experiment: Percentage binding to Ca2+ channel D at 10 uM; how it was run: as §1
[14] = target: Tyrosine-protein kinase Lck (Homo sapiens) (UniProt P06239); experiment: Inhibition of LCK at 10 uM
[15] = target: Serine/threonine-protein kinase Nek2 (Homo sapiens) (UniProt P51955); experiment: Inhibition of NEK2 at 10 uM
[16] = target: Glycogen synthase kinase-3 beta (Homo sapiens) (UniProt P49841); experiment: Inhibition of GSK3-beta at 10 uM
[17] = target: 3',5'-cyclic-AMP phosphodiesterase 4A (Homo sapiens, UniProt P27815); experiment: Inhibitory activity against PDE4A by scintillation proximity assay; how it was run: as §2
[18] = target: D(1A) dopamine receptor (Homo sapiens) (UniProt P21728); experiment: Percentage binding to dopamine D1 at 10 uM
[19] = target: Mu-type opioid receptor (Homo sapiens) (UniProt P35372); experiment: Percentage binding to opioid mu at 10 uM
[20] = target: 3',5'-cyclic-AMP phosphodiesterase 4B (Homo sapiens, UniProt Q07343); experiment: Inhibitory activity against PDE4B by scintillation proximity assay; how it was run: as §2
3',5'-cyclic-AMP phosphodiesterase 4B, sequence (Q07343 whole entry): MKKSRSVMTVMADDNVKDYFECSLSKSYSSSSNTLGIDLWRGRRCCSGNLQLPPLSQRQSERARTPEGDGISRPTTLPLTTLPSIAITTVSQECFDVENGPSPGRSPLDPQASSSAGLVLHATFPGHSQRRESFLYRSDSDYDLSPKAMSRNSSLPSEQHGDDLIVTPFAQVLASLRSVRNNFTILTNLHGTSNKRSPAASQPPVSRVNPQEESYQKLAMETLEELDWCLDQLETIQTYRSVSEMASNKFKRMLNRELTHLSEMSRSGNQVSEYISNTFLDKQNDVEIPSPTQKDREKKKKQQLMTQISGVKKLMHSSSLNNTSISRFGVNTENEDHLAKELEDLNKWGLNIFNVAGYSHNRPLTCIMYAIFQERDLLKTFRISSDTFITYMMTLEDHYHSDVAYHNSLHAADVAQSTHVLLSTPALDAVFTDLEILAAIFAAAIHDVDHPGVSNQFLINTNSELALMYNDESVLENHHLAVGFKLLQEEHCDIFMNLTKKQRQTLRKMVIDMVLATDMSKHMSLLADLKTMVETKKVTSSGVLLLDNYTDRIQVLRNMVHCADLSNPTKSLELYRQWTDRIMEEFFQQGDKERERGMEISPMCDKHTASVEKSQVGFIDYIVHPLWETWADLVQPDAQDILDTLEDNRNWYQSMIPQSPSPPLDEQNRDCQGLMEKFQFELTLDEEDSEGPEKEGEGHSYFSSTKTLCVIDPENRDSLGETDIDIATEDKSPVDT

[21] = Percentage binding to neuronal NACHR at 10 uM; how it was run: as §1
[22] = target: Phosphorylase kinase (Homo sapiens) (UniProt P15735+P46020+P46019+Q93100+Q16816); experiment: Inhibition of PHK at 10 uM; type: protein-complex assay
[23] = target: cAMP and cAMP-inhibited cGMP 3',5'-cyclic phosphodiesterase 10A (Homo sapiens, UniProt Q9Y233); experiment: Inhibitory activity against PDE10 by scintillation proximity assay; how it was run: as §2
cAMP and cAMP-inhibited cGMP 3',5'-cyclic phosphodiesterase 10A, sequence (Q9Y233 whole entry): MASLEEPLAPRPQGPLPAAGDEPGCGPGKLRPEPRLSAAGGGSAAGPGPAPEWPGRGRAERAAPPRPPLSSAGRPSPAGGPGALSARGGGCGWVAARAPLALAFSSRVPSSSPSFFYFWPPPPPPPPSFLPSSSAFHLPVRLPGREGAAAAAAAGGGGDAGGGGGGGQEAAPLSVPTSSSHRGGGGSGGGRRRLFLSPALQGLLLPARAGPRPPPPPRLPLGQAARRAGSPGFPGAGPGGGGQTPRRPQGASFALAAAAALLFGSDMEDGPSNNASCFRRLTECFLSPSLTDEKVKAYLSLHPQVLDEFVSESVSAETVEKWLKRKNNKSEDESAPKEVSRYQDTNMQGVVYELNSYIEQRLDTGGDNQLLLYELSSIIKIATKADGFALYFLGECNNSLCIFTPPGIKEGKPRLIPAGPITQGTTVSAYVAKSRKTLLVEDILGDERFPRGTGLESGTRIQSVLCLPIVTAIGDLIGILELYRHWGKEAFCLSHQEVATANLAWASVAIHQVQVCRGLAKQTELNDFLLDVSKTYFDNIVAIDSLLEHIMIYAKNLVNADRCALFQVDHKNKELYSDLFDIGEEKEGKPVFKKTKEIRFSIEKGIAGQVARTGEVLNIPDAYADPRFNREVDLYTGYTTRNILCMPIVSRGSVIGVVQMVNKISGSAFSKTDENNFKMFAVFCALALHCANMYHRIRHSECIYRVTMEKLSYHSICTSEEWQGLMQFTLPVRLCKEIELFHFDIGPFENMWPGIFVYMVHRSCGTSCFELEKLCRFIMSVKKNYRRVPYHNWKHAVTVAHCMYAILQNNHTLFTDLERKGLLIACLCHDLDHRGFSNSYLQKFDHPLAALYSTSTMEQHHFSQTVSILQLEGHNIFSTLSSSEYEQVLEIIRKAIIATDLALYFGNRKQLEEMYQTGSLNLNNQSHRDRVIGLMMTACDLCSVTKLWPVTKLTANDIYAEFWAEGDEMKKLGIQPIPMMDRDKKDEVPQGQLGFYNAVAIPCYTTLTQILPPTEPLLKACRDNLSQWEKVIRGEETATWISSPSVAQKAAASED

[24] = target: Delta-type opioid receptor (Homo sapiens) (UniProt P41143); experiment: Percentage binding to opioid delta at 10 uM
[25] = target: Polyunsaturated fatty acid 5-lipoxygenase (Homo sapiens) (UniProt P09917); experiment: Inhibition of 5LOX at 10 uM
Polyunsaturated fatty acid 5-lipoxygenase (Homo sapiens), sequence (P09917 whole entry): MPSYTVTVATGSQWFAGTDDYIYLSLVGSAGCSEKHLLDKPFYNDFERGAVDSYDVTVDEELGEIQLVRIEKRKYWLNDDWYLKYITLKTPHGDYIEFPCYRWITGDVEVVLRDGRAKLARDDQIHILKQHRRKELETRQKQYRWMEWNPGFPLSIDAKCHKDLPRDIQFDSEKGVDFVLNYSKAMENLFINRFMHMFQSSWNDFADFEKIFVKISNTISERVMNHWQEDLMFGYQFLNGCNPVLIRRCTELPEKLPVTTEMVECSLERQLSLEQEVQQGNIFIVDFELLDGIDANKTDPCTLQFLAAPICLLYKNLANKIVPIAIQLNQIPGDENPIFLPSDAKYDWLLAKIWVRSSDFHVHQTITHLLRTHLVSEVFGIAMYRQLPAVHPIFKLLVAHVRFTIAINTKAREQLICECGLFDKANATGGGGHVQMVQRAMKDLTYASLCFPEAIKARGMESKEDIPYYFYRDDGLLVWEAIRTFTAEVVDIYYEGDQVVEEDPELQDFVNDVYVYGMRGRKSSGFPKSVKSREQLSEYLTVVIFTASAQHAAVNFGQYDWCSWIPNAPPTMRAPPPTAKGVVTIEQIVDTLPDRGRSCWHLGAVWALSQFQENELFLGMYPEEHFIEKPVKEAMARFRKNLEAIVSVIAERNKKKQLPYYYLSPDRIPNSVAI

[26] = Apical Caco-2 cell membrane permeability; type: ADME, cell-based; conditions: human
[27] = target: Voltage-dependent N-type calcium channel subunit alpha-1B (Homo sapiens) (UniProt Q00975); experiment: Percentage binding to Ca2+ channel N at 10 uM
[28] = target: Tyrosine-protein kinase CSK (Homo sapiens) (UniProt P41240); experiment: Inhibition of CSK at 10 uM
Tyrosine-protein kinase CSK (Homo sapiens), sequence (P41240 2-450 limits assumed): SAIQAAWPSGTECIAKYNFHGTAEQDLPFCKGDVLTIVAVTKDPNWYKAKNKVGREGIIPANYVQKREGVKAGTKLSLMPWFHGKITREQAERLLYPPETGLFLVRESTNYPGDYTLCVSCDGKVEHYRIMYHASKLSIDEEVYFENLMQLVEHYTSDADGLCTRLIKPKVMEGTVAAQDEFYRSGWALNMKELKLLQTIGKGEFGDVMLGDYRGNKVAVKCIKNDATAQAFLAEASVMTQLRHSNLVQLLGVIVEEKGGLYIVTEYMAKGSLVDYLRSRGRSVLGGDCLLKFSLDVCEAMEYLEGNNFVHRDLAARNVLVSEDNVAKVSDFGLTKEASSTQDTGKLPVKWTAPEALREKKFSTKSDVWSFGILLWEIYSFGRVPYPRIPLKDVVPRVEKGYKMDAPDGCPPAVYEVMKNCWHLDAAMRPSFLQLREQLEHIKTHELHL

[29] = target: AMP-activated protein kinase, AMPK (Homo sapiens) (UniProt P54646+O43741+P54619+Q9UGJ0+Q9Y478+Q13131+Q9UGI9); experiment: Inhibition of AMPK at 10 uM; type: protein-complex assay
Phosphodiesterase 3 = Phosphodiesterase 3 (Homo sapiens, UniProt Q14432+Q13370); experiment: Inhibitory activity against PDE3 by scintillation proximity assay; type: protein assay; how it was run: as §2
[30] = target: High affinity cAMP-specific and IBMX-insensitive 3',5'-cyclic phosphodiesterase 8B (Homo sapiens, UniProt O95263); experiment: Inhibitory activity against PDE8B by scintillation proximity assay
How it was run: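 Scintillation proximity assay for phosphodiesterase inhibition. Enzyme is used at a concentration within the linear range, and its KM was measured. Final substrate concentration is 1 µM, below one-third of KM, so IC50 approximates Ki. Results are means of n experiments with standard deviation.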

[31] = target: Adrenergic receptor alpha-1 (Homo sapiens) (UniProt P35348+P25100+P35368); experiment: Percentage binding to adrenergic alpha-1 receptor at 10 uM; type: protein assay
[32] = target: 5-hydroxytryptamine receptor 4 (Homo sapiens) (UniProt Q13639); experiment: Percentage binding to serotonin 5HT4 at 10 uM
[33] = target: Adenosine receptor A3 (Homo sapiens) (UniProt P0DMS8); experiment: Percentage binding to adenosine A3 receptor at 10 uM
[34] = target: 5-hydroxytryptamine receptor 2C (Homo sapiens) (UniProt P28335); experiment: Percentage binding to serotonin 5HT2C at 10 uM
[35] = target: Voltage-gated L-type calcium channel (Homo sapiens, UniProt Q13936+Q13698+Q01668+O60840); experiment: Percentage binding to Ca2+ channel L at 10 uM; type: protein assay
[36] = target: Beta-1 adrenergic receptor (Homo sapiens) (UniProt P08588); experiment: Percentage binding to adrenergic beta-1 receptor at 10 uM
[37] = target: D(4) dopamine receptor (Homo sapiens) (UniProt P21917); experiment: Percentage binding to dopamine D4 at 10 uM
[38] = target: Dual specificity mitogen-activated protein kinase kinase 1 (Homo sapiens) (UniProt Q02750); experiment: Inhibition of MKK1 at 10 uM
[39] = target: Casein kinase I (Homo sapiens) (UniProt Q9HCP0+P78368+P48730+P49674+P48729); experiment: Inhibition of CK1 at 10 uM; type: protein assay
[40] = target: Melanocortin receptor 4 (Homo sapiens) (UniProt P32245); experiment: Percentage binding to MCR4 at 10 uM

Voltage-dependent L-type calcium channel subunit alpha-1D (Homo sapiens), sequence (Q01668 whole entry): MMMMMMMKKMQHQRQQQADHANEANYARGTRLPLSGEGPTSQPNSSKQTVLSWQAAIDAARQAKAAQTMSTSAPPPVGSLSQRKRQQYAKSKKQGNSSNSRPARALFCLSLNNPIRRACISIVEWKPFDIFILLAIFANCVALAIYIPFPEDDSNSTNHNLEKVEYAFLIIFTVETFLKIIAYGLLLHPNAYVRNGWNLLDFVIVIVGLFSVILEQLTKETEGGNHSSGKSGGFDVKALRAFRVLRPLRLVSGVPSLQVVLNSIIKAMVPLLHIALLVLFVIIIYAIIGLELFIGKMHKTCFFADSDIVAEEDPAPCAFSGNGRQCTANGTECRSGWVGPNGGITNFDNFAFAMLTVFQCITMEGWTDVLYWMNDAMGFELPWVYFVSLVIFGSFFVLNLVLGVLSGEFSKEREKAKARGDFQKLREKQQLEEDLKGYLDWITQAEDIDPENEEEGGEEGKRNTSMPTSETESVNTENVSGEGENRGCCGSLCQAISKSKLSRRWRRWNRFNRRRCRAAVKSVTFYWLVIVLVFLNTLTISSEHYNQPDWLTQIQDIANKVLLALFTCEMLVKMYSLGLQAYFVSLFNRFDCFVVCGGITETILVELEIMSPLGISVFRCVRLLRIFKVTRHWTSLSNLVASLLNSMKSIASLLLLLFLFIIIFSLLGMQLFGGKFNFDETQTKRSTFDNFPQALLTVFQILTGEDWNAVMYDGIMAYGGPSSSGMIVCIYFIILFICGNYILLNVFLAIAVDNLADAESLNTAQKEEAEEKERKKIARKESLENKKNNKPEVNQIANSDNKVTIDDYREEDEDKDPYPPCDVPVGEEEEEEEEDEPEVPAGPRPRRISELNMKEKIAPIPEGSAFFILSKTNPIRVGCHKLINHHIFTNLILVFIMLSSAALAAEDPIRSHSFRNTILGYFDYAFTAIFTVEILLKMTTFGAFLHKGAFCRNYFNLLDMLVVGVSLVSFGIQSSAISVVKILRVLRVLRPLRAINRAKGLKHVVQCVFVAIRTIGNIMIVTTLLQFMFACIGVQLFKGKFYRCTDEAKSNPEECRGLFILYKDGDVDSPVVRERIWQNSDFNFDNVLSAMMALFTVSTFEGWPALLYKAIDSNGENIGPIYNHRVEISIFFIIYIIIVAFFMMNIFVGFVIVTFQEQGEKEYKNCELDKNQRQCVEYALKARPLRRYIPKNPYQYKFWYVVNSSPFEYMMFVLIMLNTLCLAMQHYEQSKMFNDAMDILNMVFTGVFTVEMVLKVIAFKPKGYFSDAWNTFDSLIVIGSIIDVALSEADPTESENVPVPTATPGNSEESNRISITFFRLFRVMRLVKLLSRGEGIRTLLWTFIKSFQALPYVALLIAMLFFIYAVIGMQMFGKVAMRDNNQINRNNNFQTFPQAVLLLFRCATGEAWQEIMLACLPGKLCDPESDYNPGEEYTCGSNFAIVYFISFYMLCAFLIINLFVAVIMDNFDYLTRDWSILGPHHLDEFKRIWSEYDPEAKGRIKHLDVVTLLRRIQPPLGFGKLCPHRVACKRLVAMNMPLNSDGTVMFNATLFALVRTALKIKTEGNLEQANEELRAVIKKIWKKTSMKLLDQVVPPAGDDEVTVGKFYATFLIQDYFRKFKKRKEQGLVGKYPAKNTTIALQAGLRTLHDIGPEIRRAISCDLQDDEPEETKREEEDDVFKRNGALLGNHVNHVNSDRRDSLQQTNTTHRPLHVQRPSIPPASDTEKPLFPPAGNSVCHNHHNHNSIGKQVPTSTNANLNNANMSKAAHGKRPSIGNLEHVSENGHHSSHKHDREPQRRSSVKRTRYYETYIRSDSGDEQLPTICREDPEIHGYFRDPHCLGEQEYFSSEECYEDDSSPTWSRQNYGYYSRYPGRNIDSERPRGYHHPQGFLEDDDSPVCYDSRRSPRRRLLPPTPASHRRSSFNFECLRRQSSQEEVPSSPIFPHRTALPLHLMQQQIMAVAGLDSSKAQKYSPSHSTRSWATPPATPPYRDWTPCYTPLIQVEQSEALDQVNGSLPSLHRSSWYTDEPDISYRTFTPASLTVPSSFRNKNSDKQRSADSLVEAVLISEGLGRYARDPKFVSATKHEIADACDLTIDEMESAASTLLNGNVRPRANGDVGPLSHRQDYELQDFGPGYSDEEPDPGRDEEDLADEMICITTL

## CN1C(=O)C(C(=O)Nc2nncs2)c2cc3occc3cc21 (configuration not stated)
[1]
  Activity: 0%
[2]
  Activity: 0%
[3]
  Activity: 12%
[4]
  half-life: 83 min
[5]
  Activity: 24%
[6]
  inhibition: 0%
Phosphodiesterase 1
  IC50: > 16 µM
[7]
  inhibition: 16%
[8]
  Activity: 0%
[9]
  inhibition: 12%
[10]
  inhibition: 28%
[11]
  inhibition: 32%
[12]
  Activity: 0%
[13]
  Activity: 0%
[14]
  inhibition: 5%
[15]
  inhibition: 0%
[16]
  inhibition: 16%
[17]
  IC50: > 16 µM
[18]
  Activity: 5%
[19]
  Activity: 3%
[20]
  IC50: > 16 µM
[21]
  Activity: 7%
[22]
  inhibition: 0%
[23]
  IC50: > 16 µM
[24]
  Activity: 3%
[25]
  inhibition: 35%
[26]
  Papp: 5 ×10⁻⁶ cm/s
[27]
  Activity: 0%
[28]
  inhibition: 5%
[29]
  inhibition: 8%
Phosphodiesterase 3
  IC50: > 16 µM
[30]
  IC50: > 16 µM
[31]
  Activity: 0%
[32]
  Activity: 0%
[33]
  Activity: 35%
[34]
  Activity: 0%
[35]
  Activity: 0%
[36]
  Activity: 15%
[37]
  Activity: 0%
[38]
  inhibition: 0%
[39]
  inhibition: 10%
[40]
  Activity: 12%
